In series [1] the target is T1, Protein deacetylase HDAC6 (Homo sapiens) (UniProt Q9UBN7).
T1 sequence (whole entry): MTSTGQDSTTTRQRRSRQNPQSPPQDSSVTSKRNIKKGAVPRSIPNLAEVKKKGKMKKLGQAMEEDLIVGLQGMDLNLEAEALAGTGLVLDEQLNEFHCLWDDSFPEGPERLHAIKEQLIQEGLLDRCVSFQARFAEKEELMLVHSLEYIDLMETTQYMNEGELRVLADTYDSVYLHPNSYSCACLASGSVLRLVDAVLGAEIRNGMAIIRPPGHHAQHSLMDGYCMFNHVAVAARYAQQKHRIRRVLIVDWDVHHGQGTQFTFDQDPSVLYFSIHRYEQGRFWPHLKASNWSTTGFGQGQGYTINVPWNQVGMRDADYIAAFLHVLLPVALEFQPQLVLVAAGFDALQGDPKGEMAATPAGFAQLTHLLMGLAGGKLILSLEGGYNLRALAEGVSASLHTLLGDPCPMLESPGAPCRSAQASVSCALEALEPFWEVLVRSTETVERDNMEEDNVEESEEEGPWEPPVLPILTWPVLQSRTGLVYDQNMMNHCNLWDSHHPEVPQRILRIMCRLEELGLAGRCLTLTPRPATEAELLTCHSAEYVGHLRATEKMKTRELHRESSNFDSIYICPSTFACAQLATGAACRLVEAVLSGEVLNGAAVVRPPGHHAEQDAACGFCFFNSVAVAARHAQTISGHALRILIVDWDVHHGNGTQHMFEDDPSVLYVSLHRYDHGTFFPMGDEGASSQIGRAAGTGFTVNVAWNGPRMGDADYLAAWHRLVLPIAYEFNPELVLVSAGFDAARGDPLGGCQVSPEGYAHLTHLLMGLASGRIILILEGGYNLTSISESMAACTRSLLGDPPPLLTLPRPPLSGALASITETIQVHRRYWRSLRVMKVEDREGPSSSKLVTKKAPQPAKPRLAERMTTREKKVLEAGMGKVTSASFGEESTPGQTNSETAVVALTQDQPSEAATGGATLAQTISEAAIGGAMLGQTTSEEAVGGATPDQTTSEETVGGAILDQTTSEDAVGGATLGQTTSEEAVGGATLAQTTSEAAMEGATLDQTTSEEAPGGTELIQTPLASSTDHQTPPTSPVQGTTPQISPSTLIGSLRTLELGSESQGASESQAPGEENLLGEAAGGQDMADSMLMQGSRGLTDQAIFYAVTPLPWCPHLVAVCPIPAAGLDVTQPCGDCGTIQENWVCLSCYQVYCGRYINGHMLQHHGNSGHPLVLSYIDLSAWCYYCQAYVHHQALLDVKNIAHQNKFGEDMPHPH
Briefly: Inhibition of HDAC6 in human HuH7-luc/neo cells assessed as ratio of alphaTubK40ac content to the content of unmodified alpha-tubulin at 0.3 uM incubated for 24 hrs by Western blot analysis relative to control. In kind it is cell-based. The gist of the method: (§1)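 Huh7-luc/neo cells were dosed after 24 h at 40-50% monolayer and exposed to compound for 24 h at 37 °C in 5% CO2. For α-tubulin and SMC3, cells were PBS-washed and lysed. Histone H3 was acid-extracted: TEB buffer with 0.5% Triton X-100, then 0.2 M HCl overnight at 4 °C, then neutralized. Western blots were blocked in 5% milk/PBST with overnight primary antibody at 4 °C. Values are acetylated/total normalized ratios versus control.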

Series [2] deals with T1, Protein deacetylase HDAC6 (Homo sapiens). Briefly: Inhibition of HDAC6 in human HuH7-luc/neo cells assessed as ratio of alphaTubK40ac content to the content of unmodified alpha-tubulin at 1 uM incubated for 24 hrs by Western blot analysis relative to control. Type of series: cell-based. The gist of the method: as §1
(A western blot detects proteins with antibodies after separation by electrophoresis.)

For series [3] the target is unchanged. Put plainly: Inhibition of HDAC6 in human HuH7-luc/neo cells assessed as ratio of alphaTubK40ac content to the content of unmodified alpha-tubulin at 3 uM incubated for 24 hrs by Western blot analysis relative to control. Type of series: cell-based. The gist of the method:
as §1

The target in series [4] is T2, Histone deacetylase 1/2/3 (Homo sapiens) (UniProt Q13547+O15379+Q92769). Put plainly: Inhibition of HDAC1/2/3 in human HuH7-luc/neo cells assessed as ratio of H3K9/14ac content to the content of unmodified histone H3 at 3 uM incubated for 24 hrs by Western blot analysis relative to control. Type of series: cell-based. The gist of the method:
as §1

Series [5] concerns the target T2, Histone deacetylase 1/2/3 (Homo sapiens). Put plainly: Inhibition of HDAC1/2/3 in human HuH7-luc/neo cells assessed as ratio of H3K9/14ac content to the content of unmodified histone H3 at 1 uM incubated for 24 hrs by Western blot analysis relative to control. In kind it is cell-based. The gist of the method: as §1
Series [6] addresses T3, Histone deacetylase 8 (Homo sapiens) (UniProt Q9BY41).
T3 sequence (whole entry): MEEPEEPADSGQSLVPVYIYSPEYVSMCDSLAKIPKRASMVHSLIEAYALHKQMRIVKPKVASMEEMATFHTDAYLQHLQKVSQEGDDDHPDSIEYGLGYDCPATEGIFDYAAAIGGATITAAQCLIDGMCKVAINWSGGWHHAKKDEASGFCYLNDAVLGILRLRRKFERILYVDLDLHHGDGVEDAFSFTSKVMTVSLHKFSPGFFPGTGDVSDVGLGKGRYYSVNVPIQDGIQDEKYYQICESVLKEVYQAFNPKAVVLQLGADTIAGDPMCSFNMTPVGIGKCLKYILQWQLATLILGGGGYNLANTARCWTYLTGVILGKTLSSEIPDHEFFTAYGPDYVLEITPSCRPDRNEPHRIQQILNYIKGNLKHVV
Put plainly: Inhibition of HDAC8 in human HuH7-luc/neo cells assessed as ratio of SMC3K105/106ac content to the content of unmodified SMC3 at 3 uM incubated for 24 hrs by Western blot analysis relative to control. Type of series: cell-based. The gist of the method: as §1

Series [7] can be described thus: Therapeutic index, ratio of CC50 for human HuH7 cells to EC50 for HCV infected in human HuH7-luc/neo cells. In kind it is toxicity, cell-based. As to conditions: HuH7 cells (CC50) and HCV-infected HuH7-luc/neo cells (EC50).
The test system of series [8] is Hepatitis C virus. Put plainly: Antiviral activity against HCV infected in human HuH7-luc/neo cells assessed as inhibition of viral replicon propagation incubated for 3 days by luciferase reporter gene assay. Type of series: functional, organism-based, Hepacivirus hominis. As to conditions: 72 h. The gist of the method:
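Huh7-luc/neo cells carrying a full-length HCV replicon with a luciferase gene. Cells were reseeded without G418 and dosed at 30-40% monolayer (48 h) over a range of concentrations. Incubation was 72 h at 37 °C in 5% CO2. Cells were then PBS-washed and lysed, and luciferase chemiluminescence was read. EC50 is the mean and standard deviation of at least four independent experiments.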

The target in series [9] is T3, Histone deacetylase 8 (Homo sapiens). Briefly: Inhibition of HDAC8 in human HuH7-luc/neo cells assessed as ratio of SMC3K105/106ac content to the content of unmodified SMC3 at 10 uM incubated for 24 hrs by Western blot analysis relative to control. In kind it is cell-based. The gist of the method:
as §1

Series [10] can be described thus: Cytotoxicity against human HuH7 cells assessed as reduction in cell viability incubated for 3 days by MTT assay. In kind it is cell-based, Huh-7. The gist of the method: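 Huh7 cells were reseeded and dosed over a range of concentrations after 24 h (30-40% monolayer). Incubation was three days at 37 °C in 5% CO2, and viability was read by MTT. CC50 is the mean and standard deviation of at least six independent experiments.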
On the technique in general: Tetrazolium dyes change colour on reduction, which living cells bring about.

The target of series [11] is T2, Histone deacetylase 1/2/3 (Homo sapiens). Put plainly: Inhibition of HDAC1/2/3 in human HuH7-luc/neo cells assessed as ratio of H3K9/14ac content to the content of unmodified histone H3 at 0.3 uM incubated for 24 hrs by Western blot analysis relative to control. Type of series: cell-based. The gist of the method:
as §1

pEC50: −log10 of the molar value.

This note sets out measurements from ChEMBL document CHEMBL4311979, “Structural isomers of cinnamic hydroxamic acids block HCV replication via different mechanisms” (Eur J Med Chem, 2019).

As to `O=C(/C=C/c1cccc(Oc2ccccc2)c1)NO`, the fold change (FC) in series [1] came to 1.54; in series [2] it was 2.58; in [3], 3.79; in series [4] it was 1.9; in series [5] it was 1.75; in series [6], 0.54. Moreover, the fold change (FC) in series [9] is 1.02; in series [11] it was 1.27. The selectivity ratio in series [7] came to 50. Moreover, the negative-log EC50 (pEC50) in series [8] is 6.40. Moreover, the CC50 at 72 h in series [10] is 20 µM.
Consider `O=C(/C=C/c1cccc(OCCc2ccccc2)c1)NO`, for which the fold change (FC) in series [2] turned out to be 3.53; in series [3], 4.34; in series [4], 11.2; in series [5] it was 8.55; in [6] it was 0.7; in series [9], 0.58. In [7], the selectivity ratio worked out at 41. Besides, the negative-log EC50 (pEC50) in series [8] was 6.52. The CC50 at 72 h in series [10] was determined as 12 µM.
For the compound `O=C(/C=C/c1ccc(OCCOc2ccccc2)cc1)NO`, the fold change (FC) in series [1] was 0.86; in series [2] it was 3.73; in [3], 6.35; in series [4] it was 15.4; in series [5], 11.2; in series [6] it was 0.84. In addition, the results for the fold change (FC) in series [9] and in [11] were 1.13 and 4.04, respectively. In addition, the selectivity ratio in series [7] was found to be 91. Also, in [8], the negative logarithm of the EC50 (pEC50) was 7.20. For the same compound, the CC50 at 72 h in series [10] turned out to be 5.7 µM.
`COc1ccc(/C=C/C(=O)NO)cc1`: the fold change (FC) worked out at 0.55 in series [1]; 3.57 in [2]; 5.1 in series [3]; 1.85 in [4]; 1.35 in series [5]. Besides, the selectivity ratio in [7] was 27. Besides, the pEC50 in [8] was 6.25. Also, in series [10], the cytotoxic concentration (CC50) at 72 h was found to be 15 µM.
Turning to `O=C(/C=C/c1ccc(OCCc2ccccc2)cc1)NO`, the fold change (FC) came out at 0.52 in [1]; 0.5 in [2]; 2.55 in [3]; 9.6 in [4]; 9 in [5]; 0.52 in series [6]. Further, the fold change (FC) in series [9] amounted to 0.41; in series [11], 4.3. The selectivity ratio in [7] turned out to be 120. The pEC50 in series [8] is 6.89. The half-maximal cytotoxic concentration (CC50) at 72 h in series [10] worked out at 16 µM.
With `O=C(/C=C/c1ccc(OCc2ccccc2)cc1)NO`, the fold change (FC) in series [1] was determined as 1.63; in [2], 4.92; in series [3] it was 8.86; in [4], 4.83; in series [5], 4.23; in [6] it was 0.93. For the same compound, the fold change (FC) in series [9] turned out to be 0.67. In addition, the selectivity ratio in [7] is 240. The pEC50 in [8] was 7.38. For the same compound, the CC50 at 72 h in [10] was found to be 9.9 µM.
Regarding `O=C(/C=C/c1cccc(OCCOc2ccccc2)c1)NO`, the fold change (FC) in series [2] was determined as 3.33; in series [3] it was 7.72; in series [4], 20.2; in [5] it was 7.5; in [6], 0.89; in series [9], 1.44. Further, the selectivity ratio in series [7] came out at 55. Also, in [8], the negative logarithm of the EC50 (pEC50) is 6.96. Further, the 50% cytotoxic concentration (CC50) at 72 h in [10] was 6 µM.
With `COc1ccccc1/C=C/C(=O)NO`, the fold change (FC) came out at 0.75 in series [2], 1.45 in series [3], 1.56 in [4] and 1.16 in series [5]. In addition, in series [7], the selectivity ratio came to 27. In addition, in [8], the pEC50 was 5.96. The 50% cytotoxic concentration (CC50) at 72 h in series [10] is 30 µM.
`COc1cccc(/C=C/C(=O)NO)c1`: the fold change (FC) turned out to be 2.13 in [2], 3.3 in [3], 1.69 in series [4] and 1.45 in series [5]. In addition, the selectivity ratio in [7] was 30. Moreover, in [8], the negative-log EC50 (pEC50) is 6.24. Also, the 50% cytotoxic concentration (CC50) at 72 h in [10] was 17 µM.
In the case of `O=C(/C=C/c1cccc(OCc2ccccc2)c1)NO`, the fold change (FC) was determined as 7.34 in series [2]; 10.6 in series [3]; 14.1 in series [4]; 8.42 in [5]; 0.82 in series [6]; 0.83 in [9]. In addition, in [7], the selectivity ratio came to 37. Besides, in series [8], the negative-log EC50 (pEC50) is 6.74. Moreover, in [10], the CC50 at 72 h stood at 6.6 µM.
Turning to `O=C(/C=C/c1ccc(Oc2ccccc2)cc1)NO`, the fold change (FC) in series [1] worked out at 2.09; in [2], 2.22; in series [3], 2.58; in series [4], 2.58; in [5], 1.69; in series [6], 0.83. Moreover, the values for the fold change (FC) in [9] and in [11] were 0.73 and 1.53, respectively. Moreover, the selectivity ratio in series [7] came to 370. The pEC50 in series [8] is 7.27. In series [10], the CC50 at 72 h was 20 µM.

By pEC50 is commonly meant the negative decadic logarithm of the EC50, by convention in mol/L. Usually CC50 stands for the concentration at which the toxic effect on the cells reaches its halfway point.
